Measured values reported in ChEMBL document CHEMBL1124947, “Cationic antiprotozoal drugs. Trypanocidal activity of 2-(4'-formylphenyl)imidazo[1,2-a]pyridinium guanylhydrazones and related derivatives of quaternary heteroaromatic compounds” (J Med Chem, 1990).

Columns and labels:
Type in all cases: functional
[1] = tested on: Mus musculus; test: Trypanocidal Activity at I.C.E. value 0.74 when administered subcutaneously.
Summary of the method: (§1)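 Mice, in groups of five per dose, were given a standard inoculum of blood-stage T. rhodesiense that is lethal to all untreated controls, then dosed subcutaneously. Usually 11 dose levels were used (2^n × 0.42 mg/kg).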

[2] = tested on: Mus musculus; test: Trypanocidal Activity at I.C.E. value 0.60 when administered subcutaneously.; summary of the method: as §1
[3] = tested on: Mus musculus; test: Trypanocidal Activity at I.C.E. value 0.61 when administered perorally.
[4] = tested on: Mus musculus; test: Trypanocidal Activity at I.C.E. value 0.63 when administered perorally.
[5] = tested on: Mus musculus; test: Trypanocidal Activity at I.C.E. value 0.94 when administered subcutaneously.; summary of the method: as §1
[6] = tested on: Trypanosoma brucei rhodesiense; test: In Vitro measurement of inhibition of thymidine uptake in cell culture of Trypanosoma rhodesiense.; conditions: read-out: ID50 (the source's name)
Summary of the method: (§2)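 Parasites harvested from infected rats and incubated 3 h across a drug concentration series, usually 0.1–100 µg/mL. Incorporation of radiolabeled thymidine measured. ID50 is the concentration (µg/mL) producing 50% inhibition.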

[7] = tested on: Mus musculus; test: Trypanocidal Activity at I.C.E. value 0.56 when administered perorally.
[8] = tested on: Mus musculus; test: Trypanocidal Activity at I.C.E. value 0.57 when administered subcutaneously.; summary of the method: as §1
[9] = tested on: Trypanosoma brucei rhodesiense; test: In Vitro measurement of inhibition of Leucine uptake in cell culture of Trypanosoma rhodesiense.; conditions: read-out: ID50 (the source's name)
Summary of the method: (§3)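 Trypanosomes harvested from infected rats, cultured 3 h with several concentrations of drug, usually 0.1–100 µg/mL. Radiolabeled L-leucine uptake measured. ID50 is the concentration in µg/mL giving 50% inhibition of incorporation.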

[10] = tested on: Mus musculus; test: Trypanocidal Activity at I.C.E. value 0.41 when administered subcutaneously.
Summary of the method: (§4)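 Blood-stage T. rhodesiense infection came from a standard inoculum lethal to all untreated mice. Drug was given by subcutaneous injection to groups of five mice. Survival beyond 30 days counted as cure. […] Sub-curative doses scored 0, and data were normalized at each dose.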

[11] = tested on: Mus musculus; test: Trypanocidal Activity at I.C.E. value 0.40 when administered perorally.
[12] = tested on: Mus musculus; test: Trypanocidal Activity at I.C.E. value 0.84 when administered subcutaneously.; summary of the method: as §1
[13] = tested on: Mus musculus; test: Trypanocidal Activity at I.C.E. value 0.54 when administered subcutaneously.; summary of the method: as §4
[14] = tested on: Mus musculus; test: Trypanocidal Activity at I.C.E. value 0.49 when administered subcutaneously.; summary of the method: as §4
[15] = tested on: Mus musculus; test: Trypanocidal Activity at I.C.E. value 0.48 when administered perorally.
[16] = tested on: Mus musculus; test: Trypanocidal Activity at I.C.E. value 0.66 when administered subcutaneously.; summary of the method: as §1
[17] = tested on: Mus musculus; test: Trypanocidal Activity at I.C.E. value 0.49 when administered perorally.
[18] = tested on: Mus musculus; test: Trypanocidal Activity at I.C.E. value 0.17 when administered perorally.
[19] = tested on: Mus musculus; test: Trypanocidal Activity at I.C.E. value 0.63 when administered subcutaneously.; summary of the method: as §1
[20] = tested on: Mus musculus; test: Trypanocidal Activity at I.C.E. value 0.30 when administered subcutaneously.; summary of the method: as §4
[21] = tested on: Mus musculus; test: Trypanocidal Activity at I.C.E. value 0.15 when administered perorally.
[22] = tested on: Trypanosoma brucei rhodesiense; test: In Vitro measurement of inhibition of leucine uptake in cell culture of Trypanosoma rhodesiense; conditions: read-out: ID50 (the source's name); summary of the method: as §3
[23] = tested on: Mus musculus; test: Trypanocidal Activity at I.C.E. value 0.79 when administered subcutaneously.; summary of the method: as §1
[24] = tested on: Trypanosoma brucei rhodesiense; test: In Vitro measurement of inhibition of thymidine uptake in cell culture of Trypanosoma rhodesiense; conditions: read-out: ID50 (the source's name); summary of the method: as §2
[25] = tested on: Mus musculus; test: Trypanocidal Activity at I.C.E. value 0.55 when administered subcutaneously.; summary of the method: as §1
[26] = tested on: Mus musculus; test: Trypanocidal Activity at I.C.E. value 0.47 when administered subcutaneously.; summary of the method: as §4
[27] = tested on: Mus musculus; test: Trypanocidal Activity at I.C.E. value 0.4 when administered perorally.
[28] = tested on: Mus musculus; test: Trypanocidal Activity at I.C.E. value 0.06 when administered perorally.
[29] = tested on: Mus musculus; test: Trypanocidal Activity at I.C.E. value 0.24 when administered subcutaneously.; summary of the method: as §4
[30] = tested on: Mus musculus; test: Trypanocidal Activity at I.C.E. value 0.48 when administered subcutaneously.; summary of the method: as §4
[31] = tested on: Mus musculus; test: Trypanocidal Activity at I.C.E. value 0.47 when administered perorally.
[32] = tested on: Mus musculus; test: Trypanocidal Activity at I.C.E. value 0.36 when administered subcutaneously.

**Q.** How did the CD50 [1] turn out when `C[n+]1c(/C=C/c2ccc(/C=N/NC(=N)N3CCCC3)cc2)cn2ccccc21.Cc1ccc(S(=O)(=O)O)cc1.Cc1ccc(S(=O)(=O)[O-])cc1` was run?
**A.** 0.8 mg/kg

**Q.** What does the source list for `Br.C[n+]1c(COc2ccc(/C=N/NC3=NCCN3)cc2)cn2ccccc21.[Br-]`?
**A.** CD50 [2]: 0.8 mg/kg; CD50 [3]: 6.6 mg/kg

**Q.** Which results are given for `C[n+]1c(-c2ccc(/C=C/C=N/NC(=N)N)cc2)cn2ccccc21.Cc1ccc(S(=O)(=O)O)cc1.Cc1ccc(S(=O)(=O)[O-])cc1`?
**A.** CD50 [4]: 6.6 mg/kg; CD50 [5]: 0.06 mg/kg

**Q.** How did the IC50 [6] turn out when `Br.C[n+]1c(-c2ccc(/C=N/NC3=NCCN3)cc2)cn2ccccc21.[Br-]` was run?
**A.** 0.8 µg/mL

**Q.** And the CD50 [7]?
**A.** 13 mg/kg

**Q.** And the CD50 [8]?
**A.** 0.8 mg/kg

**Q.** And the IC50 [9]?
**A.** 0.9 µg/mL

**Q.** Which CD50 [10] does the source give for `Br.Cc1ccc2n(c1)cc(/C=C/c1ccc(/C=N/NC3=NCCCN3)cc1)[n+]2C.[Br-]` here?
**A.** 1.6 mg/kg

**Q.** `Br.CC/N=C(\NCC)N/N=C/c1ccc(-c2cn3ccccc3[n+]2C)cc1.[Br-]` was tested. Which CD50 [11] did it give?
**A.** 53 mg/kg

**Q.** And the CD50 [8]?
**A.** 1.6 mg/kg

**Q.** For `Br.Cc1cccc2n1cc(/C=C/c1ccc(/C=N/NC3=NCCCN3)cc1)[n+]2C.[Br-]`, which CD50 [12] is on record?
**A.** 0.4 mg/kg

**Q.** `Br.CNC(=N)N/N=C/c1ccc(-c2cn3ccccc3[n+]2C)cc1.[Br-]` was tested. Which IC50 [6] did it give?
**A.** 0.5 µg/mL

**Q.** And the IC50 [9]?
**A.** 0.7 µg/mL

**Q.** What about the CD50 [10] of the same molecule?
**A.** 0.8 mg/kg

**Q.** `Br.Cn1cc[n+](C)c1/C=C/c1ccc(/C=N/NC2=NCCCN2)cc1.[Br-]` was tested. Which CD50 [4] did it give?
**A.** 6.6 mg/kg

**Q.** What about the CD50 [13] of the same molecule?
**A.** 0.8 mg/kg

**Q.** With `Br.Cc1cccc2n1cc(COc1ccc(/C=N/NC(=N)N)cc1)[n+]2C.[Br-]` as the molecule, how does the CD50 [14] read?
**A.** 0.8 mg/kg

**Q.** And the CD50 [15]?
**A.** 13 mg/kg

**Q.** `Br.CCNC(=N)N/N=C/c1ccc(/C=C/c2cn3ccccc3[n+]2C)cc1.[Br-]` was tested. Which CD50 [16] did it give?
**A.** 0.1 mg/kg

**Q.** With `Br.CCNC(=N)N/N=C/c1ccc(OCc2n(C)c3ccccc3[n+]2C)cc1.[Br-]` as the molecule, how does the CD50 [2] read?
**A.** 1.6 mg/kg

**Q.** Which results are given for `Br.Cc1cccc2n1cc(COc1ccc(/C=N/NC(=N)NO)cc1)[n+]2C.[Br-]`?
**A.** CD50 [1]: 0.8 mg/kg; CD50 [17]: 13 mg/kg

**Q.** What does the source list for `CCCCSc1ccc2n(c1)cc(-c1ccc(/C=N/NC(=N)N3CCCC3)cc1)[n+]2C.Cc1ccc(S(=O)(=O)O)cc1.Cc1ccc(S(=O)(=O)[O-])cc1`?
**A.** CD50 [18]: 212 mg/kg; CD50 [19]: 3.3 mg/kg

**Q.** Which results are given for `Br.CC/N=C(\NCC)N/N=C/c1ccc(C[n+]2cn(C)c3ccccc32)cc1.[Br-]`?
**A.** CD50 [20]: 13 mg/kg; CD50 [21]: 424 mg/kg

**Q.** Which results are given for `CC(=O)Nc1ccc2n(c1)cc(-c1ccc(/C=N/NC(=N)N)cc1)[n+]2C.Cc1ccc(S(=O)(=O)O)cc1.Cc1ccc(S(=O)(=O)[O-])cc1`?
**A.** IC50 [22]: > 10 µg/mL; CD50 [23]: 0.4 mg/kg; IC50 [24]: 1.5 µg/mL

**Q.** `Cc1ccc(S(=O)(=O)O)cc1.Cc1ccc(S(=O)(=O)[O-])cc1.Cc1ccn2cc(-c3ccc(/C=N/NC(=N)N)cc3)[n+](C)c2c1` was tested. Which IC50 [6] did it give?
**A.** 1 µg/mL

**Q.** And the CD50 [25]?
**A.** 1.6 mg/kg

**Q.** Which results are given for `C[n+]1ccc(COc2ccc(/C=N/NC(=N)N3CCCC3)cc2)cc1.Cc1ccc(S(=O)(=O)O)cc1.Cc1ccc(S(=O)(=O)[O-])cc1`?
**A.** CD50 [26]: 0.8 mg/kg; IC50 [22]: 13.6 µg/mL; CD50 [27]: 424 mg/kg; IC50 [24]: 9.3 µg/mL

**Q.** For `Cc1ccc(S(=O)(=O)O)cc1.Cc1ccc(S(=O)(=O)[O-])cc1.Cc1ccc2n(c1)cc(-c1ccc(/C=C/C=N/NC(=N)N)cc1)[n+]2C`, which CD50 [28] is on record?
**A.** 424 mg/kg

**Q.** And the CD50 [29]?
**A.** 106 mg/kg

**Q.** Which CD50 [26] does the source give for `Br.C[n+]1cccc(COc2ccc(/C=N/NC(=N)N3CCCC3)cc2)c1.[Br-]` here?
**A.** 0.8 mg/kg

**Q.** And the IC50 [22]?
**A.** 0.8 µg/mL

**Q.** And the CD50 [27]?
**A.** 26 mg/kg

**Q.** And the IC50 [24]?
**A.** 0.3 µg/mL

**Q.** Which results are given for `Br.Cc1ccn2cc(-c3ccc(/C=N/NC(=N)N4CCCC4)cc3)[n+](C)c2c1.[Br-]`?
**A.** CD50 [30]: 0.1 mg/kg; CD50 [31]: 13 mg/kg

**Q.** With `Br.C[n+]1c(COc2ccc(/C=N/NC(=N)N3CCCC3)cc2)cn2ccccc21.[Br-]` as the molecule, how does the CD50 [32] read?
**A.** 0.8 mg/kg

**Q.** What about the CD50 [31] of the same molecule?
**A.** 26 mg/kg
